Compound activity: PubChem, several laboratories
RGS4 block: human RGS4 inhibition; P49798; HEK293 M3R/RGS4 inducible, Fluo-4 calcium flux; stronger effect = higher value; triggered by carbachol at its EC20; B-score at 10 µM; 310,000 compounds, 0.45% hits;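 active means B-score, a plate-corrected calcium signal, over three deviations above library mean, with baseline fluorescence within five deviations of library mean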;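 further: RGS4 expression induced by doxycycline in cells with stable M3 receptor; B-score is computed from the integrated fluorescence ratio over baseline after carbachol; higher B-score means a larger calcium signal and so more RGS4 inhibition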
Target sequence (P49798 whole entry, looked up): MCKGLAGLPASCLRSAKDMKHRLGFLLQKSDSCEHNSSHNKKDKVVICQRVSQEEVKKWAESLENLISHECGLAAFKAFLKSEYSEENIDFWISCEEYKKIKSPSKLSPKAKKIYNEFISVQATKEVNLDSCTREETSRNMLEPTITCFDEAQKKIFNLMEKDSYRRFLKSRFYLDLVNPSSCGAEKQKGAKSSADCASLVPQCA
MrgX1 allo act: allosterically activates human MrgX1 receptor signaling; MrgX1-HEK293, Fluo-4 calcium flux, FDSS; stronger effect = higher value; B-score at 10 µM; 310,000 compounds, 0.63% hits; AID 588675;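 active means plate-corrected calcium response at least 3 library SD above typical, normal starting fluorescence, not activating the receptor alone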;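 further: compound read alongside a low EC10 to EC30 dose of BAM8-22 agonist; peak minus trough fluorescence over baseline measured at the second addition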
Target sequence (Q96LB2 whole entry, looked up): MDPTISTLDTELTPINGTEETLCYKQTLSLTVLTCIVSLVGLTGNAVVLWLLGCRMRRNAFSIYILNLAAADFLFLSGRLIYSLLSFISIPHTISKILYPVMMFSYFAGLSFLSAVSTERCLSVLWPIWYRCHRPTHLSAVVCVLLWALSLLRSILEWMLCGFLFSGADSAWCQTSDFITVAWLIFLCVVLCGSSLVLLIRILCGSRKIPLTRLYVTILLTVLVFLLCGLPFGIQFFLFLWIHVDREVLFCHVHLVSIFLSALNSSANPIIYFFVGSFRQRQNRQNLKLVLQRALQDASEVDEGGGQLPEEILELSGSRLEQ
RGS4 act: potentiators or activators of RGS4; HEK293 M3R/inducible RGS4, carbachol calcium flux Fluo4; stronger effect = lower value; B-score at 10 µM; AID 463111; 310,000 compounds, 0.92% hits;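 active means B-score of the integrated calcium signal more than 4 SD below the library mean, with starting fluorescence not abnormally high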;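 further: negative B-score means reduced calcium response which marks RGS4 activation or potentiation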
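Assay system: HEK293 FlpIn-TREx cells, stable M3R, doxycycline-inducible RGS4 / Probe or stimulus: carbachol, ECmax concentration / Times: overnight RGS4 induction, 30 min dye load 37 °C, 20 min compound RT / Signal: kinetic calcium fluorescence imaging with Fluo4-AM dye, 2 µM / Measure: Agonist-evoked peak-minus-minimum fluorescence over baseline, integrated ratio, B score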
MrgX1 antag: blocks BAM8-22 activation of human MrgX1 receptor; AID 588676; 310,000 compounds, 1.3% hits; Q96LB2; MRGX1-HEK293 calcium flux, Fluo-4, BAM8-22 antagonism; stronger effect = lower value; B-score at 10 µM;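 active means calcium-response B-score plate-corrected more than 3 library SD below zero, starting fluorescence within 5 deviations, no agonist response on first addition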;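 further: peak minus trough fluorescence over baseline after final BAM8-22 challenge near maximal dose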
KCC2 mod: KCC2 (human) Cl- transport modulation; B-score of Tl+ flux slope (higher = more flux/activation; lower = inhibition) at 10 µM; AID 1456; Q9H2X9; 190,000 compounds, 2.2% hits; KCC2 cells, thallium flux FluoZin-2 fluorescence;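 active means thallium flux slope and its plate-corrected score both differing from the plate sample mean at a set confidence after two filtering rounds, in either direction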;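 further: slope of fluorescence scaled to starting intensity during 10 to 20 s after thallium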
MrgX1 ag: human MrgX1 receptor agonism, primary screen | Q96LB2 | B-score at 10 µM | 310,000 compounds, 0.44% hits | MrgX1-HEK293 cells, Fluo-4 calcium fluorescence, agonist mode; stronger effect = higher value;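 active means calcium response B-score plate-corrected fluorescence ratio at least 3 library SD, with starting fluorescence B-score inside 5 SD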
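Material: HEK293 cells stably expressing human MrgX1 receptor | Quantity: 15,000 cells per well | Times: Cells plated overnight, dye loaded 0.5 h 37 °C, 0.5 h room temperature | Measured by: Kinetic Fluo-4 NW fluorescence of intracellular calcium | Control set: Positive and negative controls per plate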
KCC2 sec1: KCC2 (human) modulation, secondary assay. HEK293-KCC2, thallium flux, FluoZin2 fluorescence; stronger effect = higher value. 3,700 compounds, 15% hits. normalised thallium flux (F/F0 slope) at 10 µM. AID 1713. shares compounds with KCC2 mod;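 active means thallium flux slope above the same plate's solvent-only control mean plus 3 SD; inconclusive means the two replicate wells disagree; inactive means no significant difference from solvent-only control wells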
KCC2 bumet counter: bumetanide-insensitive thallium flux in KCC2 cells with ouabain, counter-screen; 3,700 compounds, 49% hits; normalized thallium flux at 10 µM; HEK293-KCC2 + bumetanide/ouabain, thallium flux FluoZin2; stronger effect = higher value; AID 1714; shares compounds with KCC2 mod;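 active means thallium entry rate above the same plate's blocked-transporter control wells by more than 3 SD; inconclusive means the two repeat wells disagree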;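 further: raw slope of fluorescence over initial fluorescence between 10 and 20 s after thallium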
KCC2 sec2: KCC2 (human) modulation, second secondary assay; shares compounds with KCC2 mod; HEK293-KCC2, thallium flux FluoZin2 fluorescence; actives lie on both sides; F/F0 rise rate, 10–20 s post-thallium; normalized thallium flux at 10 µM; 3,700 compounds, 23% hits; AID 1715;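 active means thallium flux slope more than 3 SD above or below the plate's solvent-only control mean, mostly below; inconclusive means the two repeat wells disagreed; inactive means no significant shift from solvent-only controls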;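 further: raw slope with 0.1% DMSO as baseline and bumetanide as block control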
HEK293 Tl flux: parental HEK flux effect, counter-screen. shares compounds with KCC2 mod. HEK293 parental cells, thallium flux FluoZin2, ouabain; baseline-ratio fluorescence slope, 10–20 s after thallium. thallium flux rate (normalised fluorescence) at 10 µM. 3,700 compounds, 46% hits. AID 1716;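 active means thallium flux rate significantly above the same plate's solvent-only control wells, beyond their mean plus 3 SD; inconclusive means the two replicate wells gave conflicting results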
KCC2 ouabain: confirmation of human KCC2 modulators with ouabain. 3,700 compounds, 48% hits. HEK293-KCC2, thallium flux FluoZin2 fluorescence; bidirectional: low = inhibitor, high = activator. AID 1717. raw Tl+ flux slope (below DMSO = inhibition, above = activation) at 10 µM. shares compounds with KCC2 mod;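 active means thallium flux slope beyond 3 SD from same-plate DMSO control mean in most replicates, usually higher, sometimes lower; inconclusive means repeat tests gave conflicting results; inactive means no significant difference from controls in most replicates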;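 further: slope of initial-normalized fluorescence between seconds 10 and 20 after thallium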
HEK counter2: parental HEK flux effect, counter-screen 2. thallium flux slope at 10 µM. AID 1718. 3,700 compounds, 33% hits. shares compounds with KCC2 mod. HEK293 parental, thallium flux FluoZin-2 fluorescence slope;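 active means thallium flux slope above the same plate's solvent-control mean plus 3 SD in both duplicate wells; inconclusive means duplicate wells that disagreed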;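 further: run without ouabain in cells lacking the KCC2 cotransporter; slope of fluorescence scaled to its starting value between 10 and 20 s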
Numbers without * were called inactive; i = inactive; ? = inconclusive; . = no result shown. An excerpt weighted towards active compounds, which were near 4.7% of everything screened.

SMILES	RGS4 block	MrgX1 allo act	RGS4 act	MrgX1 antag	KCC2 mod	MrgX1 ag	KCC2 sec1	KCC2 bumet counter	KCC2 sec2	HEK293 Tl flux	KCC2 ouabain	HEK counter2
Cc1nc(NCc2cccnc2)c2c3c(sc2n1)CC(C)CC3 (configuration not stated)	i	i	i	i	59*	i	0.036*	0.16*	0.038*	0.097*	0.087*	0.034*
CC(C)NC(=O)C1CCN(C(=O)C(C(=O)c2ccccc2)n2cc(Cl)ccc2=O)CC1 (configuration not stated)	i	i	i	i	-4.3*	i	0.0098	?	0.036	0.0096*	0.024	?
Cc1ccc(C)c(N2CCN(C(=O)CCCn3ncn4c(cc5occc54)c3=O)CC2)c1	i	i	i	i	.	i	.	.	.	.	.	.
O=C(N/N=C/C1CC=CCC1)c1cc2ccccc2cc1O (configuration not stated)	i	i	i	i	4.4*	i	?	0.029*	0.036	0.015*	?	0.012*
Cc1ccc(NC(=S)N/C(=N/S(=O)(=O)c2ccccc2)c2ccccc2)cc1	i	i	i	i	.	i	0.02*	0.03*	0.038*	0.024*	0.031*	0.026*
O=C(NC(=S)Nc1ccc2c(c1)OCCO2)c1ccc(F)cc1Cl	i	i	i	i	16*	i	0.0099	0.022*	0.033	0.012*	?	0.011
CCOC(=O)C1(Cc2cccc(OC)c2)CCCN(C(=O)CNC(C)=O)C1 (configuration not stated)	i	i	i	i	.	i	.	.	.	.	.	.
COc1ccccc1NC(=O)CN1C(=O)NC(CC(C)C)C1=O (configuration not stated)	i	i	i	i	-5*	i	0.011	0.0072	0.035	0.0041	0.02	0.011
Cc1ccc(NC(=O)CN(CCc2ccccc2)S(C)(=O)=O)cc1	i	i	i	i	.	i	.	.	.	.	.	.
CCN1C(=O)/C(=C/c2ccc(OCc3ccc(C(=O)O)cc3)c(Cl)c2)NC1=S	i	i	i	i	.	i	.	.	.	.	.	.
CCOc1ccc(CN(CCC#N)C(=S)NC(=O)c2ccccc2)cc1	i	i	i	i	30*	i	0.046*	0.12*	0.044*	0.073*	0.093*	0.03*
CC1CCCN(C(=O)CCNC(=O)Cn2cnc3ccccc3c2=O)C1 (configuration not stated)	i	i	i	i	.	i	.	.	.	.	.	.
CCc1[nH]nc2c1C1(C(=O)N(Cc3ccccc3)c3ccccc31)C(C#N)=C(N)O2 (configuration not stated)	i	i	i	i	-0.25	i	.	.	.	.	.	.
NC(=S)N=Nc1c(O)n(Cc2ccccc2)c2ccccc12	i	i	i	i	8.8*	i	0.0074	0.0083*	0.034	0.011*	?	?
c1ccc2sc(SN3CCOCC3)nc2c1	i	i	i	i	2.8*	i	0.0077	0.013*	0.027	0.011*	0.021	?
CCOc1ccccc1OCCN1CCC(Cc2ccccc2)CC1	i	i	i	i	0.93	i	.	.	.	.	.	.
N#CCCSc1ccccc1NC(=O)c1cc(=O)c2ccccc2o1	i	i	i	i	.	i	.	.	.	.	.	.
COc1ccc(C(=O)Cc2ccc3c(c2)OCO3)c(O)c1	i	i	i	i	-0.04	i	.	.	.	.	.	.
Cc1cc(C)c2nc(SCC(=O)NNC(=O)c3ccco3)c(C)cc2c1	i	i	i	i	4.8*	i	0.016	0.021*	0.033	0.0098*	0.018	0.013*
O=C(O)CCn1c(-c2ccccc2)cc2ccccc21	i	i	i	i	-6.4*	i	0.0066	0.007	0.028	0.007	0.013*	0.0096
COc1cc(F)ccc1S(=O)(=O)N1CCN(C23CC4CC(CC(C4)C2)C3)CC1	i	i	i	i	-0.064	i	.	.	.	.	.	.
Cc1ccc(N2CC(C(=O)NC3CCC(C)CC3)CC2=O)cc1 (configuration not stated)	i	i	i	i	.	i	.	.	.	.	.	.
COc1ccccc1NC(=O)CSc1nnc(CC(=O)Nc2ccccc2F)n1C	i	i	i	i	.	i	.	.	.	.	.	.
O=C(CS(=O)c1ccc(Br)cc1)N1CCOCC1 (configuration not stated)	i	i	i	i	.	i	.	.	.	.	.	.
O=C(O)c1ccccc1NSc1ccccc1[N+](=O)[O-]	i	i	i	i	0.084	i	.	.	.	.	.	.
Cc1ccc(CS(=O)Cc2ccc(C(=O)NCc3ccc(OC(C)C)cc3)o2)cc1 (configuration not stated)	i	i	i	i	.	i	.	.	.	.	.	.
COc1ccc(N(C)S(=O)(=O)c2cccc(C(=O)N3CCN(S(=O)(=O)c4ccc(C)cc4)CC3)c2)cc1	i	i	i	i	.	i	.	.	.	.	.	.
CC(C)(C)C(=O)NC(=S)NNC(=O)c1ccc(Cl)cc1Cl	i	i	-7*	i	38*	i	0.031*	0.05*	0.039	0.053*	0.058*	0.017*
Cc1cccc(NC(=S)NNC(=S)NC2CCCCC2)c1C	i	i	i	i	4*	i	0.0089	0.012*	0.03	0.0094*	?	0.011
CC(=O)N1CCc2cc(S(=O)(=O)NC(C(=O)NC3CCCc4ccccc43)C(C)C)ccc21 (configuration not stated)	i	i	i	i	-0.14	i	.	.	.	.	.	.
